Key:
[1] = Dissociation constant (pKa) was determined by spectrophotometric method; assay type: physicochemical
Procedure, shortened: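 Compound (ca. 0.1 mM) first dissolved in phosphate buffer pH 2.2 (μ = 0.1); UV-visible spectrum recorded, then pH raised in ca. 0.5-unit steps to pH 10 with NaOH, spectrum taken at each step. pKa calculated from the pH-dependent shift in λmax of the two intense UV bands.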

Mus musculus = organism: Mus musculus; test: Compound was evaluated for lethal dose against mouse brain; assay type: toxicity, organism-based; conditions: in vivo
[2] = Compound was autooxidized for 2 hour at 37 degree Celsius in pH 7.4 Pseudo-first-order rate constant; assay type: ADME; conditions: pH 7.4, 2 h
Procedure, shortened: (§1)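 5,7-DHT (0.5–1.0 mM) autoxidised at 37 °C in pH 7.4 phosphate buffer (μ = 0.2), with air vigorously bubbled through. Loss of 5,7-DHT was followed by HPLC peak area (reversed-phase RP-18; triethylamine/acetic acid mobile phase, pH 3.30; UV detection at 254 nm). The rate constant came from linear ln(peak area) vs time plots over the first 2 h.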

[3] = Compound was autooxidized for 2 hour at 37 degree Celsius in pH 7.4 phosphate buffer Pseudo-first-order rate constant; assay type: ADME; conditions: pH 7.4, 2 h; procedure, shortened: as §1
[4] = Compound was autooxidized for 2 hour at 37 degree Celsius in pH 7.4 phosphate buffer pseudo-first-order rate constant 0.1 mM EDTA; assay type: ADME; conditions: pH 7.4, 2 h
[5] = Pseudo-first-order rate constant was determined in pH 7.4 phosphate buffer in presence 0.5 mM EDTA; assay type: ADME
[6] = Pseudo-first-order rate constant was determined in pH 7.4 phosphate buffer in presence 50 mM EDTA; assay type: ADME
[7] = Pseudo-first-order rate constant was determined in pH 7.4 phosphate buffer in presence 70 mM EDTA; assay type: ADME
[8] = Dissociation constant (pKa) was reported after potentiometric titration with 0.2 mM KOH; assay type: physicochemical
[9] = Half-life was reported for slow rate of autooxidation reaction; assay type: ADME
[10] = Half-life was reported for stability at pH 8; assay type: physicochemical; conditions: buffer

NCCc1c[nH]c2c1C(=O)C(O)=C(C1=C(O)c3[nH]cc(CCN)c3C(=O)C1=O)C2=O gave a pKa [1] of 6.5.
NCCc1c[nH]c2c1C(=O)C(=O)C=C2O showed a pKa [1] of 5.6 and an LD50 (Mus musculus) of 21 µg.
In the case of NCCc1c[nH]c2c(O)cc(O)cc12, the K [2] is reported as 0.046 min⁻¹, the K [3] is reported as 0.012 min⁻¹ and the K [4] is reported as 0.012 min⁻¹. It also gave a K [5] of 0.017 min⁻¹, a K [6] of 0.014 min⁻¹ and a K [7] of 0.015 min⁻¹. The pKa [8] was 4.8.
Compound CC1(C)CC=CN1[O] has a half-life [9] of 1 min and a half-life [10] of 35 min.

From ChEMBL document CHEMBL1125074, “Autoxidation of the serotonergic neurotoxin 5,7-dihydroxytryptamine” (J Med Chem, 1990)
